In BindingDB's records for doi:10.1021/jm050851n (University of Arizona, 2006) one finds EC50 data, which are given here for 1 compound.

For orientation: EC50 means the concentration needed to bring the measured effect to its halfway point. A lower EC50 goes with greater potency.

The assay deals with Mu-type opioid receptor (Rattus norvegicus, UniProt P33535). Description: Displacement of [3H]DAMGO from rat mu opioid receptor expressed in HN9.10 cells. The essentials: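 Membranes from stably transfected HN9.10 neuroblastoma cells in 50 mM Tris pH 7.4 with bacitracin, bestatin, captopril, PMSF and 1 mg/mL BSA. 50 µg membrane, 10 test concentrations, 1.0 nM [3H]DAMGO (Kd level). Nonspecific binding defined with 10 µM naloxone. Duplicates, 3 h at 25 °C, filtration, scintillation counting. Ki from IC50 by Cheng–Prusoff; at least two independent experiments.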
(In general: Loss of bound radioactivity is the signal in a displacement assay; it reports binding, not function.)

Sequence of Mu-type opioid receptor (P33535 whole entry): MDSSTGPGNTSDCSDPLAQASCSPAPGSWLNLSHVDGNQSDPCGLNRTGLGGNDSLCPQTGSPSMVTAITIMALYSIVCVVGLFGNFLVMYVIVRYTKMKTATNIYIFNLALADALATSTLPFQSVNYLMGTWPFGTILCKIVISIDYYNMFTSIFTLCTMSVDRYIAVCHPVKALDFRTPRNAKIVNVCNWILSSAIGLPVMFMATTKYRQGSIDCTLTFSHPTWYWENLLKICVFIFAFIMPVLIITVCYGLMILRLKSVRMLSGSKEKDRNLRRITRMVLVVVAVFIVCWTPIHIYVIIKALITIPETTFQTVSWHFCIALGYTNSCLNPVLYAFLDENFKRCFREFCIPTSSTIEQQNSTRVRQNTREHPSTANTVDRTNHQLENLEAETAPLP

Take `CC(=O)N[C@@H](Cc1c[nH]c2ccccc12)C(=O)N[C@@H](CCCCNC(=O)Nc1ccccc1Cl)C(=O)N[C@@H](CC(=O)O)C(=O)N(C)[C@@H](Cc1ccccc1)C(=O)NNC(=O)[C@H](Cc1ccccc1)NC(=O)CNC(=O)[C@@H](C)NC(=O)[C@@H](N)Cc1ccc(O)cc1` [H-Tyr-D-Ala-Gly-Phe-NH-NH-(NMe)Phe-Asp-Lys(Cpac)-Trp-Ac]: the EC50 was 14 nM.
